Source: PubChem BioAssay
An excerpt weighted towards active compounds, which were near 2.3% of everything screened.
STAT3 act: IL-6 driven STAT3 reporter potentiators, primary screen, U3A cells, luciferase, luminescence, MLSCN library | AID 871, 2007 | activation (% of control), % at 5.6 µM | actives 0.91% (n = 190,000) | IL-6 STAT3-luciferase reporter; 100% = signal with IL-6 EC80 alone;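 active means activation above the screen-wide mean of compound activation plus 3 SD, cut at about 130% in these data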;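 further: 0% = background luminescence of wells with medium and substrate only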
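System – human U3A cells carrying STAT3-luciferase construct · Probe or stimulus – Interleukin-6, 33 ng/mL · Schedule – compound 1 h, then IL-6 6 h at 37 °C · Signal – luminescence from STAT3-driven luciferase reporter · Evaluation – percent of IL-6-only median luminescence · Benchmarks – IL-6-only high control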
C8 TRAIL sens: viability loss with TRAIL in NB7+C8 cells, primary screen, TRAIL sensitizer project, cell-based, ATPlite luminescence | actives 1% (n = 360,000) | inhibition (viability loss, TRAIL sensitization), % at 10 µM;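 active means compounds causing at least 50% loss of cell viability in the single-dose screen, relative to plate controls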
PPC-1+TRAIL kill: compounds killing PPC-1 cancer cells with TRAIL present, primary screen, TRAIL potentiator project, ATPLite luminescence, uHTS | actives 0.41% (n = 220,000) | PPC-1 cells + TRAIL, ATPLite viability luminescence | cell killing (% activity), % at 4 µM or 5 µM;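 active means cell killing above 50% in the first pass at 4 µM, then a duplicate retest at 5 µM averaging 50% or more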;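 further: plate controls were cells with TRAIL plus DMSO for no effect and medium-only wells lacking cells for full effect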
STAT3 blocker: IL-6 driven STAT3 reporter inhibitors, primary screen, U3A cells, luciferase, luminescence, MLSCN library. IL-6 STAT3-luciferase reporter; host cell line lacks STAT1. inhibition, % at 5.5 µM. actives 0.89% (n = 190,000);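 active means inhibition above the mean inhibition across all screened compounds plus 3 SD, cut at about 44% in these data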;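 further: 0% = DMSO only wells and 100% = 100 µM nifuroxazide control wells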
STAT1 blocker: STAT1 signaling inhibitors, primary screen, cell-based, HTS, luciferase reporter. actives 0.35% (n = 200,000). NIH 3T3 STAT1-luciferase reporter, IFN-gamma, luminescence. AID 920, 2007. inhibition, % at 5.5 µM;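 active means inhibition above a set limit, the mean inhibition across all tested compounds plus 3 SD, cut at about 34% in these data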;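 further: 0% = IFN-gamma with DMSO and 100% = IFN-gamma with 300 µM nifuroxazide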
HSP90 inh: HSP90 inhibitors, primary screen, cell lysate, luminescence | Rabbit reticulocyte lysate, luciferase refolding luminescence, 3 h | Heat shock protein HSP 90 (rabbit reticulocyte lysate; luciferase refolding) | actives 0.91% (n = 290,000) | inhibition, % at 5.6 µM;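 active means inhibition above the screen-wide mean plus 3 SD, computed separately per campaign, cut at about 16% in these data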;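 further: 0% = DMSO wells and 100% = 60 µM geldanamycin wells; inhibitors lower the luminescence because luciferase stays unfolded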
The depositor's hits bear a star.

For COc1ccc(C(C[N+](=O)[O-])C2(c3ccc(OC)c(OC)c3)C(=O)c3ccccc3C2=O)cc1 (stereo not given) the results were STAT3 act 101, C8 TRAIL sens 53*, PPC-1+TRAIL kill 43, STAT3 blocker -3, STAT1 blocker 1 and HSP90 inh 1.
N/C(=N\OC(=O)c1ccc2c(c1)OCO2)c1ccncc1 was read as C8 TRAIL sens 60*, PPC-1+TRAIL kill 19 and HSP90 inh -1.
C(=Cc1c[nH]c2ccccc12)c1ccc2ccccc2n1 was read as C8 TRAIL sens 71*.
For CCS(=O)(=O)c1ncc(Cl)c(C(=O)Nc2ccc(S(=O)(=O)N3CCC(C)CC3)cc2)n1 the results were C8 TRAIL sens 94* and HSP90 inh 3.
Screening CC(=O)N(\C=C/C=C/C=C1\Sc2ccccc2C1=O)c1ccccc1 returned STAT3 act 111, C8 TRAIL sens 10, PPC-1+TRAIL kill 9, STAT3 blocker -1, STAT1 blocker 1 and HSP90 inh -2.
Cc1ccc(/C(N)=N/OC(=O)c2cc(-c3ccccc3)nc3ccccc23)cc1 was read as STAT3 act 93, C8 TRAIL sens 81*, PPC-1+TRAIL kill -17, STAT3 blocker 14, STAT1 blocker -5 and HSP90 inh 1.
COc1ccc(OC)c(N(CCN2C(=O)c3ccccc3C2=O)C(=O)CCl)c1 was read as C8 TRAIL sens 94*.
For COc1ccc(/C=C2/Sc3ccc(C(=O)NCCN4CCCCCC4)cc3NC2=O)cc1 the results were C8 TRAIL sens 79* and HSP90 inh -1.
`O=C(O)c1ccc2c(c1)C(=O)/C(=C\c1ccco1)C2=O` gave STAT3 act 101, C8 TRAIL sens 1, PPC-1+TRAIL kill 12, STAT3 blocker 0, STAT1 blocker -5 and HSP90 inh 12.
Screening COc1ccc(CN2C(=O)C(CC(=O)NC(c3ccccc3)c3ccccc3)CC(C(=O)N(C)C)=C2C)cc1 (stereo not given) returned C8 TRAIL sens -8.
For O=C(NC(c1ccc(Cl)cc1)c1ccsc1)C1CCN(Cc2cccc(C(F)(F)F)c2)CC1 (stereo not given) the results were C8 TRAIL sens 11.
`COc1cc(NC(=O)CSc2nnc3ccccn23)cc(OC)c1` gave C8 TRAIL sens -14.
For Cc1c(Cl)cccc1NC(=O)NC1CCCCC1 the results were STAT3 act 105, C8 TRAIL sens -8, PPC-1+TRAIL kill -1, STAT3 blocker -3, STAT1 blocker -13 and HSP90 inh -1.
`COc1cc(C)c(Br)cc1S(=O)(=O)NCc1cccs1` gave C8 TRAIL sens 6 and HSP90 inh 1.
`Cc1cccc(N2CCN(C(=S)Nc3ccc4nc(N5CCN(C)CC5)cc(C)c4c3)CC2)c1C` gave STAT3 act 102, C8 TRAIL sens 93*, STAT3 blocker 9, STAT1 blocker -3 and HSP90 inh 4.
CC1=NN(c2ccccc2)C(=O)/C1=C/c1c(O)n(-c2ccc(F)c(Cl)c2)[nH]c1=O was read as STAT3 act 166*, PPC-1+TRAIL kill 10, STAT3 blocker -86, STAT1 blocker -47 and HSP90 inh -4.
`Cn1c(=N)n(CC(=O)c2ccc(F)cc2)c2ccccc21` gave C8 TRAIL sens 80* and HSP90 inh 7.
Cc1ccc(-c2nc(=S)c3c(n2Cc2ccco2)CCCC3)cc1 was read as STAT3 act 143*, C8 TRAIL sens 6, PPC-1+TRAIL kill 25, STAT3 blocker -47, STAT1 blocker 1 and HSP90 inh 7.
`COc1ccc(OCC(=O)N/N=C(\C)c2cc3ccccc3o2)cc1` gave STAT3 act 94, C8 TRAIL sens 64*, PPC-1+TRAIL kill 40, STAT3 blocker 6, STAT1 blocker -5 and HSP90 inh 0.
For O=C1Cc2c(-c3ccccc3)cc(-c3cccc(Cl)c3)nc2-c2ccccc2N1 the results were C8 TRAIL sens 64*.
CC(C)(C)NC(=O)c1sccc1C(=O)O was read as STAT3 act 100, C8 TRAIL sens -8, STAT3 blocker 3, STAT1 blocker 0 and HSP90 inh -1.
Screening CCN(CC)CCN1C(=O)/C(=C\c2ccc(Cl)c([N+](=O)[O-])c2)SC1=Nc1ccc(OC)cc1 returned C8 TRAIL sens 89* and HSP90 inh 4.
For O=C(O)c1[nH]c2ccccc2c1NS(=O)(=O)c1ccc(F)cc1 the results were C8 TRAIL sens 5 and HSP90 inh -3.
CCC(=O)Nc1ccc(C2C(=O)c3ccccc3C2=O)cc1 was read as C8 TRAIL sens 73* and HSP90 inh 5.
For O=C1C=C(N2CCCCC2)c2ccccc2C1=O the results were C8 TRAIL sens 94*.
`CCOc1ccc(C(C)=O)cc1COC(=O)c1ccc2c(c1)NC(=O)CS2` gave C8 TRAIL sens 10.
For CC(=O)Nc1ccc(NC(=O)c2nc(S(=O)(=O)Cc3cccc(C)c3)ncc2Cl)cc1 the results were C8 TRAIL sens 90* and HSP90 inh 2.
Cc1ccc(CN(C)C(=O)c2cccc(S(=O)(=O)N3CCCC3)c2)o1 was read as C8 TRAIL sens -26.
Screening CSc1nsc(SC)c1NC(=O)OCCc1ccccn1 returned STAT3 act 95, C8 TRAIL sens -5, PPC-1+TRAIL kill 9, STAT3 blocker 9, STAT1 blocker 3 and HSP90 inh 0.
Screening CCOc1c(C)cc(-c2ncccc2O)cc1C returned STAT3 act 92, C8 TRAIL sens -10, PPC-1+TRAIL kill 0, STAT3 blocker 13, STAT1 blocker 14 and HSP90 inh 1.
For COC(=O)c1c(NC(=O)c2ccoc2C)sc2c1CCC2 the results were STAT3 act 101, C8 TRAIL sens -16, PPC-1+TRAIL kill 20, STAT3 blocker 0, STAT1 blocker 5 and HSP90 inh 0.
`CC1CCC(NC(=O)C2CCN(c3c4c(nc5ncnn35)CCC4)CC2)CC1` (stereo not given) gave C8 TRAIL sens 10 and HSP90 inh 0.
